PubChem BioAssay
Active and inactive are the calls of the source.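 How the source made its calls, unless noted: active means fluorescence slope higher than the sample average by over 3 SD (cut at about -0.22 in these data, passing the limit was not always enough); inactive means the rest.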

Assays:
[1] = inhibitors of TNFa-induced NFkB p65 translocation, primary screen, imaging, HUVEC, MLSMR starter and 10KST1 sets (AID 438;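 active means inhibition above 20% together with a positive visual image hit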;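 further: compound added about 3h40 before a 20 min TNFalpha stimulation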;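 on inhibition: signal is the nuclear over cytoplasmic p65 intensity ratio per well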); settings: HUVEC TNFa-induced p65 nuclear translocation; cell count: measured here: nuclei count (cytotoxicity indicator), at 2.08 µM; inhibition: at 2 µM, stronger effect = higher value, 0% TNFa-plus-vehicle, 100% no-TNFa wells
[2] = reduction of polyQ htt aggregates in cells – imaging, exon1htt(103Q)mCFP cells, high-content imaging, primary screen (AID 483;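 active means visual image review flags a hit and inhibition of aggregation exceeds 20%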;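 further: compound exposure lasted 3 days before fixation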;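 on nuclei count: percent of the per-plate median nuclei count of sample wells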); settings: exon1htt(103Q)mCFP cell line, aggregate imaging, at 2 µM; inhibition of aggregation: stronger effect = higher value; nuclei count: measured here: cell count, toxicity
[3] = endothelial E-selectin expression blockers – imaging, HUVEC, immunofluorescence, MLSMR starter and 10KST1 sets, primary screen (AID 487;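 active means visually confirmed hit in the image check and inhibition above 20%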;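 on inhibition: signal is fraction of cell area covered by stained E-selectin grains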;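 on nuclei count: 100% = median nuclei count of all wells on the same plate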); settings: HUVEC TNFalpha-induced E-selectin immunofluorescence imaging, at 2 µM; inhibition: stronger effect = higher value; nuclei count: measured here: cell number, toxicity
[4] = target: Voltage-gated potassium channel subunit beta-2 (Rattus norvegicus) (UniProt P62483); assay: inhibitors of rat Kvbeta2 reductase activity – biochemical, NADPH fluorescence, primary screen (AID 622); settings: recombinant KvBeta, 4-cyanobenzaldehyde reduction, at 10 µM, stronger effect = higher value;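 further: slope of raw intensity against log time taken from 70 to 1610 s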
[5] = target: Voltage-gated potassium channel subunit beta-2 (Rattus norvegicus) (UniProt P62483); assay: enhancers of rat Kvbeta2 NADPH turnover – biochemical, NADPH fluorescence, primary screen (AID 623;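 active means NADPH fluorescence slope more negative than the mean of all samples by about 3 SD, 99.7% confidence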;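 further: fluorescence intensity change per second fitted from 20 to 320 s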); settings: Recombinant KvBeta, NADPH fluorescence decrease slope, 10 min; at 10 µM; stronger effect = lower value
[6] = target: Alpha-2C adrenergic receptor (Homo sapiens) (UniProt P18825); assay: compounds altering alpha2C-coupled GIRK flux – cell-based, HEK293 alpha2C/GIRK1/2, thallium flux, primary screen (AID 624;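 active means fluorescence slope after compound addition differing from the mean of all screened samples at 99.7% confidence, in either direction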;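 further: slope of fluorescence ratio to pre-addition baseline per second over 15 to 24 s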); settings: thallium flux BTC fluorescence, at 10 µM, actives lie on both sides
[7] = inhibitors of larval lipid processing in zebrafish, primary screen, whole organism, PED6 fluorescence, gall bladder and intestine (AID 686;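 active means a full or partial loss of lipid-probe fluorescence in the fish gall bladder, intestine or both, judged by eye; inactive means no fluorescence loss, or compound toxic to the fish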;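 further: larvae 5 to 7 days old with five fish per well; signal comes from phospholipase A2 cleavage of quenched PED6 carried via bile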); settings: Zebrafish larvae PED6 lipid processing, fluorescence scoring; screened at 20 µM (by protocol)
Outline: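 Incubation: overnight exposure of larvae to compound plus PED6 / Test system: live zebrafish larvae aged 5-7 days, whole organism / Amount: 5 larvae per well / Read-out basis: visual per-well fluorescence inhibition score / Signal: visual fluorescence microscopy scoring of gall bladder, gut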

[8] = blockers of RIG-like receptor reporter activation – cell-based, Sendai virus stimulus, luciferase, 10K MLSCN set, TLR/RLR signaling modifier project, primary screen (AID 602276;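 active means inhibition at or above 50% at 10 µM; inactive means inhibition below 50%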;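 further: firefly luciferase from ISG56 promoter only with Renilla not read in this screen; 0% = Sendai virus plus DMSO and 100% = medium plus DMSO without virus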); settings: HEK293 RL24 IRF3 luciferase reporter, at 10 µM, stronger effect = higher value
[9] = TLR3 IRF3 reporter activation blockers – cell-based, poly I:C stimulus, luciferase, 10K MLSCN set, primary screen (AID 602277;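 active means inhibition of the reporter signal at or above 50%; inactive means inhibition below 50%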); settings: HEK293-TLR3 RL24 IRF3 luciferase reporter, at 10 µM, stronger effect = higher value

Voltage-gated potassium channel subunit beta-2 (Rattus norvegicus), sequence (P62483 whole entry, looked up): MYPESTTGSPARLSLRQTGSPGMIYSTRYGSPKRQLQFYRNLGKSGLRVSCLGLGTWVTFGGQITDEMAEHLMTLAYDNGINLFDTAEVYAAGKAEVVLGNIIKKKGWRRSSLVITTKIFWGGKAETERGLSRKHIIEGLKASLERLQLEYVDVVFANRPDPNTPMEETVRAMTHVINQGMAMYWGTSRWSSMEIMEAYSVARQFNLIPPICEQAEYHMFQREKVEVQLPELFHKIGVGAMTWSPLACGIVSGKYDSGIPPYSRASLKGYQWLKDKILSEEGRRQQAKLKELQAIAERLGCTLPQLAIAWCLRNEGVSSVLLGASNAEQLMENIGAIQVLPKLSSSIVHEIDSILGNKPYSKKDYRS
Alpha-2C adrenergic receptor (Homo sapiens), sequence (P18825 whole entry, looked up): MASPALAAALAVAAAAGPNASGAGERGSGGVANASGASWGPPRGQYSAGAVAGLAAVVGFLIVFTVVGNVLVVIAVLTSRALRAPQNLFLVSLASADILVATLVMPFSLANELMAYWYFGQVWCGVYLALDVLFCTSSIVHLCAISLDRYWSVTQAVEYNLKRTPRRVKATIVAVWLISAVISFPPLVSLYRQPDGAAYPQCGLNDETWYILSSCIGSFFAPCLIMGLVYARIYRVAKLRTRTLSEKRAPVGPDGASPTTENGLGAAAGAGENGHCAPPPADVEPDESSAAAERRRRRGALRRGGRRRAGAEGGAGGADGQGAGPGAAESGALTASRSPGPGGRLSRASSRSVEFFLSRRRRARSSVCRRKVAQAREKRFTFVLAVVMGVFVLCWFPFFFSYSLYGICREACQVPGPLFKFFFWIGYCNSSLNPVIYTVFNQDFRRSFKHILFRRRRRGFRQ

Compound	cell count [1]	inhibition [1]	inhibition of aggregation [2]	nuclei count [2] [%]	inhibition [3]	nuclei count [3] [%]	fluorescence slope [4]	NADPH fluorescence slope [5]	slope [6]	outcome [7]	inhibition [8]	inhibition [9]
Cc1ccc(-n2c(C)cc3c2CCCC3=O)cc1	313	2.4% (inactive)	-9.3% (inactive)	88.9	-29.8% (inactive)	118	-0.366 (inactive)	-7.7e-05 (inactive)	0.00516 (inactive)	inactive	5.45% (inactive)	8.48% (inactive)
COc1ccc(C(=O)Nc2ccc(Cl)c(Cl)c2)c(OC)n1	799	-7.1% (inactive)	-20.2% (inactive)	111	-145% (inactive)	137	-0.364 (inactive)	-6.9e-05 (inactive)	0.00581 (inactive)	inactive	-13.7% (inactive)	-67% (inactive)
CCOC(=O)C1CCN(C(=O)Nc2ccc3nc(C)c(C)nc3c2)CC1	331	2% (inactive)	26.1% (inactive)	84.8	-20.1% (inactive)	90.9	-0.00743 (active)	-2.9e-06 (inactive)	0.00559 (inactive)	inactive	8.11% (inactive)	5.19% (inactive)
C=CCN(CC=C)C(=O)Nc1cc(Cl)ccc1OC	373	0.5% (inactive)	-7.2% (inactive)	103	-87.7% (inactive)	111	-0.402 (inactive)	-3.2e-05 (inactive)	0.0044 (inactive)	inactive	4.56% (inactive)	-3.97% (inactive)
COC(=O)C1=C(C)N(Cc2ccco2)C(=O)C1	302	0.7% (inactive)	26.2% (inactive)	99.6	-12.5% (inactive)	101	-0.42 (inactive)	-3.5e-05 (inactive)	0.00527 (inactive)	inactive	8.55% (inactive)	8.79% (inactive)
COC(=O)c1[nH]c2ccc(C)cc2c1NC(=O)CN1CCN(C(=O)c2ccccc2)CC1	330	-4% (inactive)	3% (inactive)	99.5	-26.1% (inactive)	102	-0.306 (inactive)	-3.3e-05 (inactive)	0.00437 (inactive)	inactive	18.9% (inactive)	14.6% (inactive)
CSc1nnc(-c2cnccn2)n1Cc1ccccc1	386	2.9% (inactive)	-2.6% (inactive)	101	5.7% (inactive)	121	-0.481 (inactive)	-5.6e-07 (inactive)	0.00544 (inactive)	inactive	-5.1% (inactive)	2.59% (inactive)
COC(=O)Nc1sccc1C(=O)Nc1sccc1C(=O)OC	330	-0.2% (inactive)	23.3% (inactive)	96.8	17.9% (inactive)	95.9	-0.431 (inactive)	-3.4e-05 (inactive)	0.00336 (inactive)	inactive	1.3% (inactive)	-4.09% (inactive)
COc1cc(-c2nc(-c3ccncc3)no2)cc(OC)c1OC	491	-1.1% (inactive)	-1.8% (inactive)	88.9	58.4% (inactive)	50.2	-0.341 (inactive)	-3.8e-05 (inactive)	0.00475 (inactive)	inactive	4.77% (inactive)	-3.43% (inactive)
O=C(CN1C(=O)c2ccccc2C1=O)Nc1ccc(S(=O)(=O)NCC2CCCO2)cc1 (stereo not drawn)	389	-6% (inactive)	-2.4% (inactive)	93.4	-52.4% (inactive)	107	-0.412 (inactive)	-2.5e-05 (inactive)	0.00503 (inactive)	inactive	-1.96% (inactive)	98.2% (active)
COc1ccc(C(C)NC(=O)c2ccoc2C)cc1OC (stereo not drawn)	307	-8.9% (inactive)	-2.3% (inactive)	105	51.2% (inactive)	54.3	-0.383 (inactive)	-2.1e-05 (inactive)	0.00668 (inactive)	inactive	14.4% (inactive)	19.8% (inactive)
Cc1ccc2c(C(=O)CN3CCSCC3)c(C)[nH]c2c1	634	4.8% (inactive)	-7.9% (inactive)	106	2.2% (inactive)	104	-0.386 (inactive)	-8.2e-05 (inactive)	0.00551 (inactive)	inactive	-12.6% (inactive)	-12.9% (inactive)
Cc1onc(-c2ccccc2)c1C(=O)NCc1cccnc1	272	-15.4% (inactive)	-24.1% (inactive)	120	-22.8% (inactive)	112	-0.385 (inactive)	-6.1e-05 (inactive)	0.00521 (inactive)	inactive	6.6% (inactive)	8.85% (inactive)
CCOCCCN(Cc1cc2cc(C)cc(C)c2[nH]c1=O)C(=O)N(CC)CC	320	4.5% (inactive)	2.5% (inactive)	92.2	-15.3% (inactive)	106	-0.423 (inactive)	-3.6e-05 (inactive)	0.00543 (inactive)	inactive	-10.7% (inactive)	-6.77% (inactive)
